# Experimental data collected from several papers.
# Compare with care: the assays were run in different laboratories.
# Cell line: HepG2
# Read-out: cell growth or viability
Compound,method,time,IC50
CCCOc1nc(-c2cccc(O)c2)cc(-c2cc3cc(Cl)ccc3nc2N2CCOCC2)c1C#N,MTT,72 h,0.084 µM
CN(C)c1cc(NC(=O)Cc2cncnc2)c(O)c2c1C[C@H]1C[C@H]3[C@H](N(C)C)C(O)=C(C(N)=O)C(=O)[C@@]3(O)C(O)=C1C2=O,ATP luminescence,72 h,84.8 µg/mL
O=C(C=Cc1ccccc1)Nc1cc(-c2ccnc(N3CCC(O)CC3)c2)ccn1,MTT,72 h,0.111 µM
Cc1ccc(-c2cc(-c3ccc(Cl)cc3)c3c(=O)[nH]c(=O)[nH]c3n2)cc1,MTT,48 h,8.46 µM
CN(C)c1cc(NC(=O)Cc2cccnc2)c(O)c2c1C[C@H]1C[C@H]3[C@H](N(C)C)C(O)=C(C(N)=O)C(=O)[C@@]3(O)C(O)=C1C2=O,ATP luminescence,72 h,> 200 µg/mL
Cc1ccc(-c2cc(-c3ccc(N(C)C)cc3)c3c(=O)n(C)c(=O)n(C)c3n2)cc1,MTT,48 h,14.4 µM
COc1cccc2c1C(=O)c1c(O)c3c(c(O)c1C2=O)C[C@@](O)(C(=O)CO)C[C@@H]3O[C@H]1C[C@H](N)[C@H](O)[C@H](C)O1,MTT,24 h,4.5 µM
CN(C)c1cc(NC(=O)Cc2ccncc2)c(O)c2c1C[C@H]1C[C@H]3[C@H](N(C)C)C(O)=C(C(N)=O)C(=O)[C@@]3(O)C(O)=C1C2=O,ATP luminescence,72 h,> 200 µg/mL
Cc1ccc(-c2cc(-c3ccc(Cl)c(F)c3)c3c(=O)[nH]c(=O)[nH]c3n2)cc1,MTT,48 h,15.7 µM
CN(C)c1cc(NC(=O)Cc2ncccn2)c(O)c2c1C[C@H]1C[C@H]3[C@H](N(C)C)C(O)=C(C(N)=O)C(=O)[C@@]3(O)C(O)=C1C2=O,ATP luminescence,72 h,108 µg/mL
COc1ccc2[nH]c(C(=O)Nc3nc(CC(=O)O)cs3)cc2c1,MTT,24 h,59.8 µM
CN(C)c1cc(NC(=O)Cc2cccnn2)c(O)c2c1C[C@H]1C[C@H]3[C@H](N(C)C)C(O)=C(C(N)=O)C(=O)[C@@]3(O)C(O)=C1C2=O,ATP luminescence,72 h,> 200 µg/mL
COc1ccc(-c2cc(-c3ccccc3Cl)c3c(=O)[nH]c(=O)[nH]c3n2)cc1,MTT,48 h,18.9 µM
COc1nc(NCc2cn(-c3ccc(C(=O)Nc4ccc(C(F)(F)F)cc4)cc3)nn2)nc(OC)n1,MTT,72 h,0.0651 µM
COc1ccc(-c2cc(-c3cc(OC)ccc3OC)c3c(=O)[nH]c(=O)[nH]c3n2)cc1,MTT,48 h,13.1 µM
COc1cccc2c1C(=O)c1c(O)c3c(c(O)c1C2=O)C[C@@](O)(C(=O)CO)C[C@@H]3O[C@H]1C[C@H](N)[C@H](O)[C@H](C)O1,MTT,72 h,0.54 µM
